APP 5'UTR act = activates APP 5'UTR luciferase reporter | SH-SY5Y APP 5'UTR luciferase reporter, luminescence; zero percent = DMSO vehicle wells | activation, % at 2 µM | 190,000 tested, 1% active | AID 1276;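 active = activation above a set limit, based on mean plus 3 SD of controls, cut at about 140% in these data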
STAT3 inh-1 = inhibitors of IL-6 induced STAT3 signaling; inhibition, % at 5.5 µM; 190,000 tested, 0.89% active; U3A cells, IL-6 STAT3-luciferase reporter, luminescence; host cell line lacks STAT1;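 active = inhibition above the mean inhibition across all screened compounds plus 3 SD, cut at about 44% in these data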;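 also: 0% = DMSO only wells and 100% = 100 µM nifuroxazide control wells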
NF-kB neuron act = NF-kB expression increase, human neuronal cells | NF-kB reporter expression; stronger effect = higher value | fold change at 12.5 µM | 190,000 tested, 1.6% active; in the data active = fold change above about 3.3
STAT1 activator = STAT1 signaling activation; NIH 3T3 STAT1-luciferase reporter, IFN-gamma, luminescence; 100% = IFN-gamma alone, no compound; activation (% of control), % at 5.5 µM; 200,000 tested, 2.6% active; AID 932;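 active = activation above the screen-wide mean activation plus 3 SD, cut at about 130% in these data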;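 also: raw ratio to IFN-gamma control signal so 100% means no change and 0% no light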
STAT1 blocker = inhibitors of IFN-gamma induced STAT1 signaling; 200,000 tested, 0.35% active; NIH 3T3 STAT1-luciferase reporter, luminescence; inhibition, % at 5.5 µM;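 active = inhibition above a set limit, the mean inhibition across all tested compounds plus 3 SD, cut at about 34% in these data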;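 also: 0% = IFN-gamma with DMSO and 100% = IFN-gamma with 300 µM nifuroxazide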
STAT3 act = activators of IL-6 induced STAT3 signaling | U3A cells, IL-6 STAT3-luciferase reporter, luminescence; 100% = signal with IL-6 EC80 alone | 190,000 tested, 0.91% active | activation (% of control), % at 5.6 µM | AID 871;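 active = activation above the screen-wide mean of compound activation plus 3 SD, cut at about 130% in these data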;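 also: 0% = background luminescence of wells with medium and substrate only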
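Detection: reporter luminescence signal / Assay system: STAT1-lacking human U3A cells, STAT3 luciferase reporter / Incubation: compound pre-incubation 1 h before IL-6, then 6 h stimulation at 37 °C / Control set: IL-6-only high control / Read-out: % activation relative to IL-6 control / Probe or stimulus: Interleukin-6, 33 ng/mL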
STAT3 inh-2 = STAT3 inhibition, confirmation assay. shares compounds with STAT3 inh-1. AID 1265. U3A cells, IL-6 STAT3 luciferase reporter, luminescence; cell line lacks STAT1. 1,200 tested, 45% active. inhibition, % at 5.7 µM;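 active = inhibition above the hit cutoff computed for the primary STAT3 screen, cut at about 44% in these data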;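 also: 0% = IL-6 plus DMSO and 100% = IL-6 plus nifuroxazide control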
NFkB inh 2 = NF-kappaB inhibition in STAT3 inhibitor counter-screen. shares compounds with STAT3 inh-1. HEK293T NF-kB luciferase reporter, TNF-alpha induced. inhibition, % at 5.7 µM. 1,200 tested, 36% active;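 active = inhibition above the mean of solvent-only control wells plus 3 SD, cutoff set per campaign, cut at about 13% in these data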;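 also: 0% = TNF-alpha with DMSO and 100% = TNF-alpha with MG high control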
STAT1 inh 2 = STAT1 inhibition in STAT3 inhibitor counter-screen. shares compounds with STAT3 inh-1. 1,200 tested, 27% active. inhibition, % at 5.7 µM. NIH 3T3 STAT1-luciferase reporter, IFN-gamma induced, luminescence;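 active = inhibition above the mean plus 3 SD of solvent-only control wells, limit set per screening run, cut at about 16% in these data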;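 also: 0% = DMSO with IFN-gamma and 100% = nifuroxazide control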
Starred values were filed as active, the others as inactive. Sampled rows, rich in hits. Any-hit rate of the full collection: about 5.1%.

O=C(Nc1ccc(N=Nc2ccccc2)c(NC(=O)C2CCCO2)c1)C1CCCO1 (stereo unspecified) was read as APP 5'UTR act -6, STAT3 inh-1 6, NF-kB neuron act 0.37, STAT1 activator 93, STAT1 blocker 7 and STAT3 act 97.
Screening COc1cc(/C=N/Nc2snc(SC)c2C#N)cc(OC)c1OC returned APP 5'UTR act -8, STAT3 inh-1 59*, NF-kB neuron act 1.7, STAT1 activator 92, STAT1 blocker 8, STAT3 act 51, STAT3 inh-2 41, NFkB inh 2 4 and STAT1 inh 2 -7.
`CC(C)Oc1ccc2ccccc2c1C=O` gave APP 5'UTR act 6, STAT3 inh-1 7, NF-kB neuron act 1.2, STAT1 activator 87, STAT1 blocker 15 and STAT3 act 100.
Screening Clc1ccc(OCc2nc(-c3ccccn3)no2)c(Br)c1 returned APP 5'UTR act 138*, STAT3 inh-1 57*, NF-kB neuron act 3.2, STAT1 activator 107, STAT1 blocker -8, STAT3 act 56, STAT3 inh-2 13, NFkB inh 2 -16 and STAT1 inh 2 -124.
O=C(Oc1ccccc1N1C(=O)C2CCCCC2C1=O)c1ccccc1 (stereo unspecified) was read as APP 5'UTR act 23, STAT3 inh-1 68*, NF-kB neuron act 1.2, STAT1 activator 89, STAT1 blocker 12, STAT3 act 50, STAT3 inh-2 46*, NFkB inh 2 4 and STAT1 inh 2 -16.
Brc1ccc(-c2nc(-c3ccccn3)no2)o1 was read as APP 5'UTR act 92, STAT3 inh-1 75*, NF-kB neuron act 2.7, STAT1 activator 67, STAT1 blocker 36*, STAT3 act 41, STAT3 inh-2 33, NFkB inh 2 -4 and STAT1 inh 2 -48.
Screening Cc1cc(C(=O)N/N=C/c2cccc(OC(=O)c3ccco3)c2)n[nH]1 returned APP 5'UTR act 4, STAT3 inh-1 16, NF-kB neuron act 1.5, STAT1 activator 98, STAT1 blocker 2 and STAT3 act 92.
Screening C(=N\n1cnnc1)/c1nc2ccccc2[nH]1 returned APP 5'UTR act 0, STAT3 inh-1 -9, NF-kB neuron act 0.92, STAT1 activator 104, STAT1 blocker -4 and STAT3 act 108.
Cc1cc(OCC(=O)Nc2ccncc2)cc(C)c1Br was read as APP 5'UTR act -5, STAT3 inh-1 68*, NF-kB neuron act 0.93, STAT1 activator 99, STAT1 blocker 1, STAT3 act 45, STAT3 inh-2 66*, NFkB inh 2 -7 and STAT1 inh 2 -14.
For COc1ccc(C(C)=O)cc1CSc1nc2ccccc2o1 the results were APP 5'UTR act 18, STAT3 inh-1 15, NF-kB neuron act 1.9, STAT1 activator 97, STAT1 blocker 3 and STAT3 act 90.
Screening Cc1cc(C(=O)CN2C(=O)c3ccccc3S2(=O)=O)c(C)n1-c1ccccc1 returned APP 5'UTR act -35, STAT3 inh-1 59*, NF-kB neuron act 0.62, STAT1 activator 104, STAT1 blocker -4, STAT3 act 51, STAT3 inh-2 78*, NFkB inh 2 16* and STAT1 inh 2 58*.
CC(C)CC(c1nnnn1Cc1ccc2c(c1)OCO2)N1CCC(C(N)=O)CC1 (stereo unspecified) was read as APP 5'UTR act -10, STAT3 inh-1 2, NF-kB neuron act 1.1, STAT1 activator 106, STAT1 blocker -5 and STAT3 act 100.
Screening COc1ccc(/C=N/N=C(\N)c2nonc2N)cc1 returned APP 5'UTR act 191*, STAT3 inh-1 51*, NF-kB neuron act 9.4*, STAT1 activator 73, STAT1 blocker 28, STAT3 act 61, STAT3 inh-2 28, NFkB inh 2 -10 and STAT1 inh 2 -117.
Screening CCC(O)C1CCN(C(=O)c2cc(COc3ccc4ncccc4c3)on2)CC1 (stereo unspecified) returned APP 5'UTR act -4, STAT3 inh-1 84*, NF-kB neuron act 0.82, STAT1 activator 68, STAT1 blocker 33, STAT3 act 32, STAT3 inh-2 84*, NFkB inh 2 29* and STAT1 inh 2 27*.
For Cc1ccccc1C1CC(c2cccs2)Nc2nnnn21 (stereo unspecified) the results were APP 5'UTR act 10, STAT3 inh-1 -4, NF-kB neuron act 1.3, STAT1 activator 95, STAT1 blocker 2 and STAT3 act 107.
For O=C(/C=C/c1ccc([N+](=O)[O-])cc1)Nc1ncc([N+](=O)[O-])s1 the results were APP 5'UTR act 221*, STAT3 inh-1 50*, NF-kB neuron act 1.4, STAT1 activator 147*, STAT1 blocker -51, STAT3 act 61, STAT3 inh-2 -28, NFkB inh 2 -48 and STAT1 inh 2 -185.
Screening O=C(COc1ccc(Cc2ccccc2)cc1)c1ccc(F)cc1 returned APP 5'UTR act 27, STAT3 inh-1 3, NF-kB neuron act 0.97, STAT1 activator 96, STAT1 blocker 4 and STAT3 act 98.
Screening c1ccc(-c2cc(CSc3nc4ccccc4[nH]3)on2)cc1 returned APP 5'UTR act -12, STAT3 inh-1 46*, NF-kB neuron act 0.79, STAT1 activator 88, STAT1 blocker 13, STAT3 act 63, STAT3 inh-2 37, NFkB inh 2 11 and STAT1 inh 2 14.
Cc1ccc(C)c(C(=O)COc2ccc(C)nc2[N+](=O)[O-])c1 was read as APP 5'UTR act 1, STAT3 inh-1 -8, NF-kB neuron act 1.2, STAT1 activator 97, STAT1 blocker 3 and STAT3 act 104.
`Nc1ccc(-c2nc3ccc(-c4nc5ccccc5o4)cc3[nH]2)cc1` gave APP 5'UTR act 41, STAT3 inh-1 21, NF-kB neuron act 1.3, STAT1 activator 121, STAT1 blocker -23 and STAT3 act 85.
For O=C(COC(=O)Cc1n[nH]c(=O)c2ccccc12)Nc1cccc(C(F)(F)F)c1 the results were APP 5'UTR act -3, STAT3 inh-1 -5, NF-kB neuron act 0.93, STAT1 activator 97, STAT1 blocker 3 and STAT3 act 106.
Screening O=C(CSC(=S)N1CCCCC1)c1ccccc1 returned APP 5'UTR act 242*, STAT3 inh-1 65*, NF-kB neuron act 3.3*, STAT1 activator 73, STAT1 blocker 28, STAT3 act 47, STAT3 inh-2 22, NFkB inh 2 3 and STAT1 inh 2 -71.

Screens from PubChem.
